Experimental findings from ChEMBL document CHEMBL1123103, “Pyrimidinones. 1. 2-Amino-5-halo-6-aryl-4(3H)-pyrimidinones. Interferon-inducing antiviral agents” (1985) are described below.

Common to all, as to type: functional
For test [1], the system named is Semliki Forest virus. Nature of the test: Effective dose administered perorally againist Forest virus infected mice. The following applies: po. The method, boiled down: (§1)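 ICR or CD-1 mice of both sexes got one drug dose by the route in the line (ip, po or sc). The drug was a suspension in 0.9% NaCl or in a CMC/polysorbate 80/benzyl alcohol/NaCl vehicle. […] Deaths were recorded daily for 6 days, 24 mice/group. ED50 is the minimal dose protecting 50% of mice, by probit analysis.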

Test [2] has as its system Semliki Forest virus. Description: Antiviral activity against Forest virus (SFV). In short, it runs like this: as §1
In the next test the test system is Human alphaherpesvirus 1. Nature of the test: Intraperitoneal administration against herpes simplex virus type-1 (HSV-1) infected mice. The method, boiled down:
(§2)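 ICR or CD-1 mice got drug ip in saline as the total daily dose (mg/kg/day). It was split into doses at -40, -28, -20, -3 and +3 h relative to ip inoculation with 5.6×10^4 pfu HSV-1. Mice were followed for 22 days, 15/group. Protection index = (control mortality − treated mortality)/control mortality; >0.25 counted active. Only the lowest protective dose is recorded.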

Test [3] has as its system Semliki Forest virus. Description: Effective dose administered subcutaneously againist Forest virus infected mice. The following applies: sc. In short, it runs like this: as §1
Test [4] concerns Mus musculus. Nature of the test: The compound was evaluated for the serum interferon response from a single 800 mg/kg intraperitoneal administration in vesicular stomatitis virus on […] cells; Range 500-1000 units/mL. The method, boiled down: (§3)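 Mice got a single ip 800 mg/kg dose. Blood was drawn 3, 6, 8 and 12 h later from five mice per group and pooled. Interferon titer was measured by plaque reduction with vesicular stomatitis virus on L929 cells. Titer is the reciprocal serum dilution cutting plaques by 50% versus untreated cultures. Peak response within 24 h was banded: ≥2000, ~500-1000, ~50-500, ~10-50 U/mL.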

Test [5] deals with Mus musculus. Nature of the test: The compound was evaluated for the serum interferon response from a single 800 mg/kg intraperitoneal administration in vesicular stomatitis virus on […] cells; range 500-1000 units/mL. The method, boiled down: as §3
Test [6] deals with Mus musculus. Description: The compound was evaluated for the serum interferon response from a single 800 mg/kg intraperitoneal administration in vesicular stomatitis virus on […] cells; range 50-500. In short, it runs like this:
as §3

Test [7] relates to Vesicular stomatitis virus. Description: Evaluation for serum interferon response from a single 800 mg/kg intraperitoneal administration in vesicular stomatitis virus on […] cells. The method, boiled down:
as §3

Test [8] has as its system Mus musculus. Description: Protection index after intraperitoneal administration (25 mg/kg/day) against herpes simplex virus type-1 (HSV-1) infected mice [protection index=(control mortality-treated mortality)/control mortality]. The method, boiled down: as §2
The test system of test [9] is Mus musculus. Description: Protection index after intraperitoneal administration (50 mg/kg/day) against herpes simplex virus type-1 (HSV-1) infected mice [protection index=(control mortality-treated mortality)/control mortality]. In short, it runs like this:
as §2

Test [10] deals with Mus musculus. Description: Evaluation for serum interferon response from a single 800 mg/kg intraperitoneal administration in vesicular stomatitis virus on […] cells; Range 10-50 units/mL. In short, it runs like this: as §3
For test [11], the system named is Mus musculus. Description: The compound was evaluated for the serum interferon response from a single 800 mg/kg intraperitoneal administration in vesicular stomatitis virus on […] cells; Range 50-500 units/mL. In short, it runs like this: as §3

`Nc1nc(O)c(I)c(-c2cccc(Cl)c2)n1`: the ED50 (commonly the dose that gives a 50% effect, or the effect in half of the subjects) in the test with Semliki Forest virus [1] is above 400 mg/kg; with Semliki Forest virus [2], 35 mg/kg; in the test on Semliki Forest virus [3] it was 250 mg/kg. The Protection index in the test on Human alphaherpesvirus 1 stood at 0.65. For the same molecule, the IFN in the test on Mus musculus [4] is given as 500 units/mL.
As to `Nc1nc(O)c(Cl)c(-c2cnccn2)n1`, the 50% effective dose (ED50) is 395 mg/kg in the test on Semliki Forest virus [1], 110 mg/kg in the test with Semliki Forest virus [2] and above 400 mg/kg in the test with Semliki Forest virus [3]. Besides, the IFN in the test with Mus musculus [5] turned out to be 500 units/mL. The Protection index in the test with Human alphaherpesvirus 1 amounted to 0.07.
`Nc1nc(O)c(I)c(-c2cccc(Br)c2)n1`: the ED50 is above 400 mg/kg in the test on Semliki Forest virus [1], 65 mg/kg in the test on Semliki Forest virus [2] and 90 mg/kg with Semliki Forest virus [3]. This molecule had an IFN in the test on Mus musculus [6] of 500 mL.
Take `Nc1nc(O)c(I)c(-c2cnccn2)n1`: the ED50 is above 400 mg/kg in the test on Semliki Forest virus [1], 275 mg/kg in the test with Semliki Forest virus [2] and above 400 mg/kg in the test with Semliki Forest virus [3]. Besides, the IFN with Mus musculus [5] is listed as 500 units/mL.
Take `Nc1nc(O)c(Cl)c(-c2cccc(F)c2)n1`: the results for the ED50 in the test on Semliki Forest virus [1], in the test with Semliki Forest virus [2] and in the test with Semliki Forest virus [3] were above 400 mg/kg, 30 mg/kg and 100 mg/kg, respectively. The IFN entry in test [7] is recorded as “>=2000 ml”. This molecule also showed a Protection index with Mus musculus [8] of 0.61.
With `Cc1ccccc1-c1nc(N)nc(O)c1Cl`, the values for the ED50 with Semliki Forest virus [1], in the test on Semliki Forest virus [2] and in the test with Semliki Forest virus [3] were above 400 mg/kg, 130 mg/kg and 350 mg/kg, respectively. For the same molecule, the IFN with Mus musculus [5] was 500 units/mL. The same molecule had a Protection index in the test on Human alphaherpesvirus 1 of 0.13.
Consider `Nc1nc(O)c(I)c(-c2ccccc2F)n1`, for which the ED50 in the test with Semliki Forest virus [1] was above 400 mg/kg; in the test on Semliki Forest virus [2], 105 mg/kg; in the test with Semliki Forest virus [3], above 400 mg/kg. Besides, the IFN in the test with Mus musculus [5] was 500 units/mL. In the test on Mus musculus [9], this molecule gave a Protection index of 0.67.
`COc1cccc(-c2nc(N)nc(O)c2I)c1`: the ED50 in the test on Semliki Forest virus [1] was above 400 mg/kg; with Semliki Forest virus [2], 40 mg/kg; in the test with Semliki Forest virus [3], above 400 mg/kg. In the test on Mus musculus [9], this molecule gave a Protection index of 0.54. This molecule also came in with an IFN in the test on Mus musculus [10] of 10 units/mL.
In the case of `Nc1nc(O)c(Cl)c(-c2cc(F)ccc2F)n1`, the results for the ED50 in the test on Semliki Forest virus [1] and in the test on Semliki Forest virus [2] were above 400 mg/kg and 165 mg/kg, respectively. This molecule also registered an IFN in the test on Mus musculus [4] of 500 units/mL.
As to `Nc1nc(O)c(Br)c(-c2ccccc2F)n1`, the ED50 with Semliki Forest virus [1] was above 400 mg/kg; in the test with Semliki Forest virus [2], 25 mg/kg; with Semliki Forest virus [3], 200 mg/kg. This molecule also had a Protection index in the test with Mus musculus [9] of 0.69. In addition, in test [7], the IFN was 50 units/mL.
Regarding `Nc1nc(O)c(Br)c(-c2cccc(C(F)(F)F)c2)n1`, the ED50 is above 400 mg/kg in the test on Semliki Forest virus [1], 200 mg/kg with Semliki Forest virus [2] and above 400 mg/kg with Semliki Forest virus [3]. The IFN in the test on Mus musculus [11] worked out at 50 mL. For the same molecule, the Protection index in the test on Human alphaherpesvirus 1 is on record as 0.53.
Turning to `Nc1nc(O)c(Br)c(-c2cccc(F)c2)n1`, the ED50 was 175 mg/kg in the test with Semliki Forest virus [1], 70 mg/kg in the test on Semliki Forest virus [2] and 155 mg/kg with Semliki Forest virus [3]. Also, in test [7], the IFN result is reported as “>=2000 ml”. The molecule further gave a Protection index in the test on Mus musculus [8] of 0.64.
Take `Nc1nc(O)c(Br)c(-c2cccc(Br)c2)n1`: the ED50 with Semliki Forest virus [1] was above 400 mg/kg; in the test with Semliki Forest virus [2] it was 110 mg/kg; in the test with Semliki Forest virus [3] it was above 400 mg/kg. The molecule further registered a Protection index in the test on Human alphaherpesvirus 1 of 0.47. For the same molecule, the IFN in the test on Mus musculus [6] came out at 500 mL.
As for `Nc1nc(O)c(I)c(-c2cccc(F)c2)n1`, the ED50 is above 400 mg/kg with Semliki Forest virus [1], 10 mg/kg in the test on Semliki Forest virus [2] and 80 mg/kg in the test with Semliki Forest virus [3]. Moreover, in the test on Mus musculus [8], the Protection index was found to be 0.25. The IFN in the test with Mus musculus [4] is 500 units/mL.
As for `Nc1nc(O)c(Cl)c(-c2cccc(F)c2F)n1`, the ED50 in the test with Semliki Forest virus [1] worked out at 200 mg/kg; in the test on Semliki Forest virus [2] it was 70 mg/kg. In addition, the Protection index in the test with Human alphaherpesvirus 1 is recorded as 0.93. The IFN with Mus musculus [4] was 500 units/mL.
For the molecule `Nc1nc(O)c(Cl)c(-c2ccccc2F)n1`, the ED50 in the test with Semliki Forest virus [1] came to 105 mg/kg; with Semliki Forest virus [2] it was 105 mg/kg; with Semliki Forest virus [3], 115 mg/kg. In the test on Mus musculus [9], this molecule had a Protection index of 0.69. In addition, the IFN entry in [7] is given as “>=2000 ml”.
Turning to `Nc1nc(O)c(Br)c(-c2ccc(F)cc2)n1`, the ED50 in the test on Semliki Forest virus [1] is above 400 mg/kg; in the test on Semliki Forest virus [2] it was 160 mg/kg; in the test on Semliki Forest virus [3], above 400 mg/kg. In the test on Human alphaherpesvirus 1, this molecule showed a Protection index of 0.46. The molecule also came in with an IFN in the test with Mus musculus [4] of 500 units/mL.
